A selection: hits, their analogues and other compounds. The true share with any hit is near 1.9%.
Cneo AK release – Cryptococcus neoformans lysis via adenylate kinase release; 360,000 compounds, 0.2% hits; lysis activity, % at 15 µM; AID 651654; C. neoformans lysis, adenylate kinase release luminescence, 4 h; normalised: neutral wells 0, clomiphene wells 100;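 active = mean lysis activity across replicates of at least 80%, whatever share of replicates individually reach that level; inactive = mean lysis activity below 80%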
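Assay system: Cryptococcus neoformans yeast cells / Dosing: single-point compound dose / Timing: 4 h at 37 °C static, read 1 h later / Measured by: luminescence of released adenylate kinase using an AK detection reagent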
FN deposit inh – fibronectin deposition inhibition; AH1F fibroblasts, Alexa488-fibronectin deposition fluorescence, overnight; inhibition, % at 12.6 µM; 350,000 compounds, 0.086% hits; AID 743247;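 active = mean inhibition across replicates of 30% or more, regardless of how many single replicates reach that level; inconclusive = mean under 30% yet at least half of replicates reach 30%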;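 note: positive control wells lacked labelled fibronectin entirely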
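Material: AH1F fibroblasts assembling fluorescent fibronectin matrix; amount: 10000 AH1F cells/well; medium: DMEM, 2% serum; reagent: Alexa488-fibronectin, 24 nM final in well; dosing: single compound dose, delivered by pin transfer; incubation: 1 h adhesion, overnight exposure; detection: fluorescence after three HBSS washes, excitation 485 nm, emission 525 nm; measure: fibronectin deposition inhibition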
CFTR F508del cor – CFTR F508del correction in bronchial cells | CFBE cells, YFP halide quenching; stimulated with forskolin plus potentiator P3; % fluorescence drop versus neutral controls | activity (quench increase), % at 7.58 µM | 350,000 compounds, 0.36% hits;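 active = mean added fluorescence quench of at least 8% versus neutral control, with both replicates also reaching 8%; inconclusive = only one of the mean or replicate conditions met; inactive = mean below 8% and not both replicates reaching 8%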;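 note: cells transiently co-express mutant CFTR-F508del with the halide-sensitive YFP; corrector assay measuring rescue of mutant channel to the surface after 24 h compound exposure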
Xi reactivation – reactivates the inactive X chromosome in mouse fibroblasts | XiGFP mouse fibroblasts, % GFP-positive cells imaging, 3 d; cells co-treated with 5-aza-dC sensitizer; scaled so ellipticine positive control = 100% | activation, % at 7.58 µM | 360,000 compounds, 0.055% hits | AID 743238;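 active = mean normalized replicate activation at least 10% and every replicate at or above 10%; inconclusive = only one of the two criteria met; inactive = mean below 10% and not all replicates reach 10%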;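 note: 0% = median of on-plate neutral control wells and 100% = ellipticine 6 µM median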
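System: SV40-immortalized XiGFP fibroblast cells, line 68-5-11 / Incubation: 3-day compound exposure, then 15 min fixation at room temperature / Compound: single concentration per compound, delivered by pin transfer / Buffer or medium: DMEM plus 5-aza-dC sensitizer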
DENV2 CPE rescue – protects cells from dengue virus 2 cytopathic effect; DENV2-infected cells, cytopathic effect rescue, plate reader; CPE inhibition, % at 9.99 µM; 350,000 compounds, 1.7% hits; AID 651640; in the data active = CPE inhibition above about 20%, passing the limit was not always enough; inconclusive = no clear call, values can overlap the other calls; tested in BHK-21 cells;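 note: 0% = median of neutral control wells and 100% = median of positive control wells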
PGC1a acetyl inh – modulators of PGC1a acetylation | U2OS PGC1a acetylation, AlphaScreen anti-acetyl-lysine; with virally co-expressed GCN5 acetyltransferase | inhibition, % at 15.6 µM | 350,000 compounds, 0.17% hits;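 active = every replicate shows inhibition of at least 40%; inconclusive = mean inhibition at least 40% but some replicate below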;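 note: 0% = neutral control wells and 100% = positive control wells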
Active calls of the source: *; ? = inconclusive; · = not tested or not shown.

SMILES | Cneo AK release | FN deposit inh | CFTR F508del cor | Xi reactivation | DENV2 CPE rescue | PGC1a acetyl inh
CC(C)CC#Cc1ccc([C@H]2[C@@H](CO)N3CCCCN(C(=O)Nc4ccccc4)C[C@@H]23)cc1 | 0 | -15 | 1 | 0 | · | 7
COC(=O)C1=C(C)N(Cc2ccccc2)C(=NCC(C)C)N[C@H]1c1cccc(F)c1 | 1 | 4 | 0 | 0 | 25* | -31
CN(C)C(=O)c1cccc(-c2ccccc2[C@@H]2[C@@H](C#N)N(C(=O)C3CC3)[C@@H]2CO)c1 | · | -5 | 1 | 0 | 46* | 2
CCOC(=O)c1c(NC(=O)C(=O)N/N=C/c2ccccc2OC)sc2c1CCCCC2 | · | -17 | · | 0 | · | ·
Brc1ccc2ncnc(NCc3ccccc3)c2c1 | -7 | · | · | · | · | 42*
COc1ccc(NC(=O)N(C)C[C@@H]2OCCCC[C@@H](C)Oc3ccc(NC(=O)Nc4ccc(F)cc4)cc3C(=O)N([C@H](C)CO)C[C@H]2C)cc1 | 0 | · | 2 | 0 | 14 | -15
CC(C)NC(=O)Nc1ccc2c(c1)C(=O)N([C@@H](C)CO)C[C@H](C)[C@H](CN(C)C(=O)Nc1ccc3c(c1)OCO3)O2 | -3 | · | 0 | 1 | 87* | 1
COc1cccc(S(=O)(=O)Nc2ccc3c(c2)[C@@H]2C[C@H](CC(=O)N4CCCCC4)O[C@@H](CO)[C@@H]2O3)c1 | -2 | · | -1 | 0 | -1 | 4
C[C@@H]1CCCCO[C@@H](CN(C)S(=O)(=O)c2cn(C)cn2)[C@H](C)CN([C@@H](C)CO)C(=O)c2cc(NC(=O)c3ccccc3)ccc2O1 | 3 | 7 | 1 | 0 | -4 | -5
COc1ccc(C(=O)N2CCNC(=O)C2CC(=O)Nc2cccc(Cl)c2Cl)cc1 (stereo not drawn) | 0 | -1 | 0 | 0 | 89* | ·
O=C(NCCN1CCOCC1)C(=O)NCC1OCCN1S(=O)(=O)c1ccc(Cl)cc1 (stereo not drawn) | 0 | -9 | 1 | 0 | 79* | ·
C[C@H](CO)N1C[C@H](C)[C@H](CN(C)Cc2ccc(-c3ccccc3)cc2)Oc2ccc(NS(=O)(=O)c3cccs3)cc2CC1=O | 1 | -12 | 0 | 0 | 51* | 0
Cc1noc(C)c1S(=O)(=O)Nc1ccc2c(c1)C(=O)N([C@H](C)CO)C[C@H](C)[C@@H](CN(C)CC1CC1)OCCCC[C@@H](C)O2 | 2 | · | 0 | 1 | 7 | 12
N#C[C@@H]1[C@H](c2ccccc2-c2ccccc2)[C@@H](CO)N1C(=O)NC1CCCCC1 | · | -5 | 0 | 0 | 45* | -1
COc1cccc(CN2CCC3(CC2)CN(C(=O)C2CC2)[C@H](CO)c2c3c3ccc(OC)cc3n2C)c1 | · | · | -3 | 0 | -6 | 4
C[C@H]1CN([C@@H](C)CO)C(=O)c2cc(NS(=O)(=O)c3ccc(F)cc3)ccc2O[C@@H]1CN(C)S(=O)(=O)c1ccccc1 | 105* | · | -2 | 0 | 0 | -14
C=CCOc1ccccc1CN1CCC(Cc2ccccc2)CC1 | 2 | 1 | 1 | 0 | 24* | 1
C[C@H](CO)N1C[C@H](C)[C@H](CN(C)Cc2ccc(C(F)(F)F)cc2)Oc2ccc(NC(=O)Nc3cccc4ccccc34)cc2CC1=O | 3 | · | 0 | -1 | 42* | -6
CN(C)c1ccc(S(=O)(=O)NCC(=O)N2CCN(S(=O)(=O)c3cccc(F)c3)CC2)cc1[N+](=O)[O-] | 1 | 3 | -3 | 0 | 17 | 3
CC(C)CC#Cc1cnc2c(c1)C(=O)N([C@H](C)CO)C[C@H](C)[C@H](CN(C)C(=O)c1ccc(F)cc1)O2 | -1 | -4 | 1 | 0 | 5 | 7
CC(O)CNCCCOc1ccccc1OCc1ccccc1 (stereo not drawn) | · | 2 | 2 | 0 | -3 | ·
COc1ccc(C2(C)NC(=O)N(CC(=O)c3cc(C)n(C4CC4)c3C)C2=O)cc1 (stereo not drawn) | -1 | -1 | -3 | 0 | 37* | 13
C[C@H]1CN([C@@H](C)CO)S(=O)(=O)c2ccc(C3=CCCC3)cc2O[C@H]1CN(C)Cc1cncnc1 | -1 | · | 2 | 0 | 15 | -64
C=CC1c2cc(OC)c(OC)cc2CC(C)N1Cc1ccc(OC)cc1 (stereo not drawn) | -1 | · | 18* | · | -9 | 2

Source: PubChem BioAssay (Broad Institute)
